# According to the EternaBench riboswitch data:
# Tested on: MS2 coat protein
# Experiment: apparent Kd, MS2 coat protein; higher = weaker binding; RNA-MaP array
# Procedure, shortened: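 Apparent Kd values come from the median of binding-curve fits to single clusters. To obtain them, designed RNAs transcribed on an Illumina sequencing chip from sequenced DNA templates were incubated at room temperature with fluorescently labeled MS2 coat protein at 1.5 nM to 3 μM, with or without input ligand, for 0.8–1.5 h at the lowest and 10–20 min at the highest concentrations. Designs measured on fewer than 10 clusters were excluded.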
# [1] = designed as: OFF switch for flavin mononucleotide, no ligand
# [2] = ligand present: flavin mononucleotide, designed as: OFF switch for flavin mononucleotide
# [3] = designed as: ON switch for flavin mononucleotide, no ligand
# [4] = ligand present: flavin mononucleotide, designed as: ON switch for flavin mononucleotide
# [5] = designed as: OFF switch for theophylline, no ligand
# [6] = ligand present: theophylline, designed as: OFF switch for theophylline
# [7] = designed as: ON switch for tryptophan, no ligand
# [8] = ligand present: tryptophan, designed as: ON switch for tryptophan
Sequence,apparent Kd [1] [nM],apparent Kd [2] [nM],apparent Kd [3] [nM],apparent Kd [4] [nM],other results
CACAUGAGGAUCACCCAUGUGUGGUGGGUGGUGCAACAUUGUAAGGAUAUAAUGGACGUCGGCCCUUAGAAGGUACAUUGUACG,139,110,–,–,–
CACUGACAACGAGGAUAUGGUCGAGCCAGACAUGAGGAUCACCCAUGUAUCGAAAGCAAUAAACUCCAGAAGGCGUAACAGUUG,–,–,10.4,11.6,–
CAGCAACAAUUGGAUACCAGCCAUUACAGGUAUCAUUAUAACAUGAGGAUCACCCAUGUAGGCCCUUGGCAGCCAUUGGUGUAAG,–,–,–,–,apparent Kd [5]: 39.1 nM; apparent Kd [6]: 106 nM
CAGGAUCCGAAGAAGGGCAUCGGCCACAGGGCUGCAGGAUAUUCAAUUCAUGCAACAUGAGGAUCACCCAUGUAAUGGGCCGUU,27.5,22.3,–,–,–
CAUCAUGGGCUUGGACAAAUUGUGCUUGAUACCAGAAAUCACCGGUUCCCUUGGCAGCAACCCACAUGAGGAUCACCCAUGUGGA,–,–,–,–,apparent Kd [5]: 20.6 nM; apparent Kd [6]: 31.2 nM
CAUGUAGGCGAGAAGGCAACCGCGGUCCGGGAUUGAGGAUAUCGGCCAGGUGAUCCCGCCCAACAUGAGGAUCACCCAUGUAGC,339,202,–,–,–
CAUUCUUUAGUAAGGAUAUCAACUUGUUUAUAUAAUGAGAAGGUACAUGAGGAUCACCCAUGUCUCACAUCGGU,8.72,7.9,–,–,–
CCACCAACAGGAUAUACGCUGAGGUUUUCUAACGGUCAUGUACAUGAGGAUCACCCAUGUAGAAGGGUUGUAGG,37,55.6,–,–,–
CCACGACUAGGAUAUACCUAUGUUCACUCGUGAUCAAGGACACAUGAGGAUCACCCAUGUAGAAGGAGUCGCUA,8.84,10.6,–,–,–
CCAGGACAUGAGGAUCACCCAUGUCAACAUCAAAUAAGCGCGUAGGAUAUCAAUACUGAAAGCUUUGAGAAGGACGAGAGGGUA,–,–,22.8,17.8,–
CCCUCGUCAACGGCCGCCACUGUGAUUCACUAAGAUAAUAUUGCACAUGAGGAUCACCCAUGUCUCAGGACCGGGUUGGUGUGUC,–,–,–,–,apparent Kd [7]: 105 nM; apparent Kd [8]: 65.9 nM
CCCUCUUUAUAGGAUAUGUAGACCAUGGGACAAACAGAAGGAUAGACAUGAGGAUCACCCAUGUGGGAAAACUU,31.8,30.4,–,–,–
CCGGCAACGUAAGGAUAUGAUUCGCGUCUUGACAUGAGGAUCACCCAUGUAACUGUCGAAAUGGCUCAGAAGGUACCAGUGCCC,–,–,26.6,17.9,–
CCGGCGGAAGGAUAUUGCGAUGACCACAUGAGGAUCACCCAUGUCAACUUGAUCCGGGUACAAGAAGGUCCAGCGA,19.3,15.9,–,–,–
CCGUUCGCCGAGAAGGGACAGGACUUAAUAGCGUCAGGAUAUCGCGGACCGUGAUUCUAUGACAUGAGGAUCACCCAUGUGCUU,34.7,11.7,–,–,–
CCUCUCUUCCAGAAGGCUAUCCUAGCAUACGAUAGAGGAUAUGGACCACAAUACGGGUAGAGACACAUGAGGAUCACCCAUGUU,–,–,72.4,185,–
CCUGCAGGUCAGGAUAUCAUAUCUGGCUAACUAUGAGAAGGGACAACAUGAGGAUCACCCAUGUGGUGAUAACA,666,509,–,–,–
CCUUCCUAGUGAGGAUAUCGGCUUGGACUCGAGCGAGAAGGCACCUAAUCGAAGAACUUUUAUCCACAUGAGGAUCACCCAUGU,–,–,11.8,11.1,–
CGAAAUUCAGUAAGGAUAUUAGGAGGCUCUGCGGCUAAGAAGGUACAUGAGGAUCACCCAUGUGGCACCGCAUG,7.65,7.82,–,–,–
CGAAGACAUGAGGAUCACCCAUGUAAGGAUAUUCAAAGAGCGCACCUGAAUGCCCUAUGAAGAAGGUACCGGGC,69.9,52.1,–,–,–
CGAGGACAUGAGGAUCACCCAUGUGACCGUGCCAAAGGAUAUCACAGGAAAUAAUACAGUUGAGAAGGUUGAUCGG,–,–,47.1,17.6,–
CGAUCUGGCUAAGGAUAUCAAGUGCGCAUGGUUUGACAGCACAUGAGGAUCACCCAUGUAACGCAUGAGAAGGUAGGCACACAG,223,183,–,–,–
CGGAAACAUGAGGAUCACCCAUGUGUAGAAAAGACAGGAUAUGACAAGGGCUUGAAGUGCUCAGAAGGGUCUGGAC,–,–,15.4,11.2,–
CGGAAUUCAGGAUAUGGCAUAUCCUACAUGAGGAUCACCCAUGUAUGACCCGUGUGCCGGCCAGAAGGGAACGCUG,10.8,12,–,–,–
CGGCCACAUGAGGAUCACCCAUGUAGUUCGUCUAAAGGAUAUCCAGGUGGGUGACUCCAAGGAGAAGGUUAGGACG,–,–,54.7,39.3,–
CGGUGAUAUGAAGGAUAUGCACAUGAGGAUCACCCAUGUAACCACUAGAACAAAACGUAGUAACCGCAGAAGGUCAGCAGUAGU,–,–,23.6,14.5,–
CUACAUGAGGAUCACCCAUGUGCCUCUGGUCAGGGUCACUACGAGGAUAUAAUAGUUUAGACGAGUUAGAAGGCGUAUGAGUUA,111,77.4,–,–,–
CUCACCUCGUGGAAGGAUAUACACUUUAGCACAUGAGGAUCACCCAUGUCCGCCGCAAAUCCUAGGUAGAAGGUCCGCAACAUUCG,–,–,23.5,18,–

Sequence,apparent Kd [1] [nM],apparent Kd [2] [nM],apparent Kd [3] [nM],apparent Kd [4] [nM],other results
CUCGAAUUAUCAGGAUAUCCACAAUUCGAAGAAGGAGAAGGGAUGGCAGGGCUAACAUGGAACAUGAGGAUCACCCAUGUGCAA,–,–,11.2,9.94,–
CUCGGAAACGGAGGAUAUAGCUGAAGAGGAUUACUAGAAGGCCGAGACAUGAGGAUCACCCAUGUUUUCUCAAGUCGCAGUUUA,7.93,9.48,–,–,–
CUCGGAACAAUCGAUACCAGUUCUCAUGGAUUGCAGCAGUACAUGAGGAUCACCCAUGUAAACCCUUGGCAGCGAAGAACAAGAC,–,–,–,–,apparent Kd [5]: 32.7 nM; apparent Kd [6]: 55.3 nM
CUCGUGUGAGGAUAUUGAUCACAGGUCACGGUGCAGGAAUACAAGAAGGCACAUGAGGAUCACCCAUGUAACCG,15.7,45,–,–,–
CUGUACCGAAUAGGAUAUGAAAAGAAGGUAAAUUCAGAAGGAUUCAAUUAAUUUACAUGAGGAUCACCCAUGUCUAAGCAAACA,–,–,12.2,8.39,–
CUUCCACGAGGAUAUCCGUUAACGGACAUGAGGAUCACCCAUGUUAUCCUCACGUCAGCAGGAGAAGGCGUCUCAU,22.5,33,–,–,–
CUUGUGUGAGGAUAUUAGACACAAUCCGACAGCGGGAUAGUUAAGAAGGCACAUGAGGAUCACCCAUGUUGAGU,44.2,81.2,–,–,–
CUUUGACGUGAGAAGGUGCAGGGAAUACACAAGCAAGGAUAUCAUGCACAUGAGGAUCACCCAUGUCCUGUAACGUUUGGUGAC,437,302,–,–,–
GAACAACAUGAGGAUCACCCAUGUCAGGAUACCAGUCGAAAGUCAGACCCUUGGCAGCCUAUCACUCAGCAAAUAGAUAGUACAA,–,–,–,–,"apparent Kd (designed as: ON switch for theophylline, no ligand): 15.2 nM; apparent Kd (ligand present: theophylline, designed as: ON switch for theophylline): 13.7 nM"
GAACUUCGAGUCAGGAUAUGUACAUCAAAACCAAAACAGAAGGGACAUGAGGAUCACCCAUGUGAGCUAGGAUU,14.3,14.4,–,–,–
GAAUAAAAUAUAAUAAGAAAACAUGAGGAUCACCCAUGUACAAGAAGGGAGAAACUUAACAUAACUCAGGAUAUUGUUAUAUCA,–,–,28.9,22.2,–
GACCUGUUAGGAUAUCGAAGGAGUCAAUACCAAGUGAGACACGAGAAGGAACAUGAGGAUCACCCAUGUGAACC,11.4,15.7,–,–,–
GACGGACAUGAGGAUCACCCAUGUUCUGGCAGCGUAGGAUAUGAAGGGAUGAUUGUACGUUCAGAAGGACGACCUG,–,–,10.3,7.53,–
GACGUGGUGAAGAAGGGCUGACGUAACCGGUGAGCAGGAUAUUCGACUCAUUAAUACAUGAGGAUCACCCAUGUUCGGUAGCGC,24.8,68,–,–,–
GAGCCACAUGAGGAUCACCCAUGUCAGGAUAUCGCAAGCGGGAAUAAGCCAACGUCUACGAGAAGGGACUAAUG,9.79,10.3,–,–,–
GAGGCUCAUAUGUAGGAUAUUCAAGGAGCUACAUGAGGAUCACCCAUGUUCGGACGCCAAUUUUUGAAGAAGGACAAGACAGUGUU,–,–,54.6,16.2,–
GAUCGACAUGAGGAUCACCCAUGUGAGGAUAUACCGCGGACUCCGUCUGCAUGUUAGGGUAGAAGGCACCGAGC,14.1,13.1,–,–,–
GAUCGUUGGGUAAGGAUAUAAGUUUAUUGCUUGGGUUAGAAGGUACAUGAGGAUCACCCAUGUAGGUGAGUCAC,76.2,61.8,–,–,–
GAUGAGUUUAAGGAUAUGGUGCGUUGCUUCUUACCAGAAGGUAAAACAUGAGGAUCACCCAUGUGACGGGUGCC,177,103,–,–,–
GAUUCACAUGAGGAUCACCCAUGUCAGGAUAUGACUUGAGCUGUCUCCGAUCGAGCCAUCAGAAGGGACUGGAA,30,27.8,–,–,–
GAUUCGCAGUCGGCCGCCACUAACAUGAGCUGCUAGUUAUUAUCACAUGAGGAUCACCCAUGUCUUAGGACCGGGACAACCUGUU,–,–,–,–,apparent Kd [7]: 77.7 nM; apparent Kd [8]: 71 nM
GCAAGGGUGCGAGGAUAUAUUAGAGUCUCUGGAAUAGAAGGCGCAAACAGUGUACAUGAGGAUCACCCAUGUGUAUAUACUGCU,11,10.2,–,–,–
GCACACAUGAGUUAGGAUAUAUGUUGUGAGACAUGAGGAUCACCCAUGUGUGCAUUGCUUAUAAUAUAGAAGGAACCCAGGUCGGC,–,–,25.5,17.1,–
GCACCGCGAGGAUAUACUCUGGCUAUAAUACCAUAUGACAAACAUGAGGAUCACCCAUGUAGAAGGCGCGAUGU,10.4,14.2,–,–,–
GCAGAUACCAUGAGUCGACAUGAGGAUCACCCAUGUACUCCCAGAAGGAUGUACUUUGUUCAAGCAUAGGAUAUGGGCCGAACC,–,–,114,56,–
GCAUAUGCAUACAUGAGGAUCACCCAUGUGGAACUAAGGGCGAAGGAUAUGUGUUAAACUACGAGACAGAAGGUCGUGAGUAGA,–,–,19.9,15.2,–
GCAUGCGGCAAGGAUAUCAAUGCUAUGGUCUAAUGAGAAGGUGCCACAUGAGGAUCACCCAUGUUUCCGGCGAG,30.8,123,–,–,–
